Results on 2 compounds are retold here after ChEMBL document CHEMBL2169836 (J Med Chem, 2012).

pIC50: −log10 of the molar value. The source made the active and inactive calls. The rule behind the calls is not given here.

Broadly, the MRT is a mean duration of stay, worked out from the concentration-time curve. One may read the pIC50 as −log10 of the IC50, conventionally taken in molar units. What is called bioavailability is the share of a dose that reaches the circulation, judged against a reference dose that is usually intravenous.

Series [1] is described as follows: Mean resident time in jugular and femoral vein precannulated Sprague-Dawley rat at 1 mg/kg, iv by LC/MS/MS analysis. Format: ADME, organism-based. Also on record: dose 1 mg/kg, route intravenous. The settings on record: in vivo.
For series [2], the target named is T1, Cytochrome P450 3A4 (Homo sapiens, UniProt P08684). As to the kind of experiment: Inhibition of CYP3A4 in human liver microsomes using 7-benzyloxy-4-(trifluoromethyl)-coumarin as substrate after 30 mins by LC/MS/MS analysis. Format: ADME, Microsome. A general note: Microsomes from liver hold many membrane-bound enzymes, among them those of drug oxidation.
For series [3], the system named is Salmonella typhimurium. As to the kind of experiment: Genotoxicity in Salmonella typhimurium TA1535 up to 5000 ug/plate by Ames test in the presence of S9 fraction. Format: toxicity, organism-based. To be noted: salmonella enterica subsp. enterica serovar typhimurium. (In general: The Ames test detects mutagens through reverse mutation in bacteria.)
Series [4] concerns the target Voltage-gated inwardly rectifying potassium channel KCNH2 (Homo sapiens, UniProt Q12809). As to the kind of experiment: Inhibition of human ERG expressed in HEK 293 cells by PatchXpress assay. Format: cell-based, HEK293.
Series [5] concerns Escherichia coli. As to the kind of experiment: Genotoxicity in Escherichia coli WP2 expressing uvrA up to 5000 ug/plate by Ames test in absence of S9 fraction. Format: toxicity, organism-based.
For another series, the target named is Cytochrome P450 2C9 (Homo sapiens, UniProt P11712). The experiment in a line: Inhibition of CYP2C9 in human liver microsomes using 7-methoxy-4-(trifluoromethyl)-coumarin as substrate after 45 mins by LC/MS/MS analysis. Format: ADME, Microsome.
Series [6] relates to Salmonella typhimurium. The experiment in a line: Genotoxicity in Salmonella typhimurium TA98 up to 5000 ug/plate by Ames test in the absence of S9 fraction. Format: toxicity, organism-based. To be noted: salmonella enterica subsp. enterica serovar typhimurium.
The next series addresses Cytochrome P450 2C19 (Homo sapiens, UniProt P33261). The experiment in a line: Inhibition of CYP2C19 in human liver microsomes using 7-ethoxy-3-cyanocoumarin as substrate after 45 mins by LC/MS/MS analysis. Format: ADME, Microsome.
For series [7], the target named is T2, Sodium/hydrogen exchanger 3 (Homo sapiens) (UniProt P48764).
T2 sequence (whole entry): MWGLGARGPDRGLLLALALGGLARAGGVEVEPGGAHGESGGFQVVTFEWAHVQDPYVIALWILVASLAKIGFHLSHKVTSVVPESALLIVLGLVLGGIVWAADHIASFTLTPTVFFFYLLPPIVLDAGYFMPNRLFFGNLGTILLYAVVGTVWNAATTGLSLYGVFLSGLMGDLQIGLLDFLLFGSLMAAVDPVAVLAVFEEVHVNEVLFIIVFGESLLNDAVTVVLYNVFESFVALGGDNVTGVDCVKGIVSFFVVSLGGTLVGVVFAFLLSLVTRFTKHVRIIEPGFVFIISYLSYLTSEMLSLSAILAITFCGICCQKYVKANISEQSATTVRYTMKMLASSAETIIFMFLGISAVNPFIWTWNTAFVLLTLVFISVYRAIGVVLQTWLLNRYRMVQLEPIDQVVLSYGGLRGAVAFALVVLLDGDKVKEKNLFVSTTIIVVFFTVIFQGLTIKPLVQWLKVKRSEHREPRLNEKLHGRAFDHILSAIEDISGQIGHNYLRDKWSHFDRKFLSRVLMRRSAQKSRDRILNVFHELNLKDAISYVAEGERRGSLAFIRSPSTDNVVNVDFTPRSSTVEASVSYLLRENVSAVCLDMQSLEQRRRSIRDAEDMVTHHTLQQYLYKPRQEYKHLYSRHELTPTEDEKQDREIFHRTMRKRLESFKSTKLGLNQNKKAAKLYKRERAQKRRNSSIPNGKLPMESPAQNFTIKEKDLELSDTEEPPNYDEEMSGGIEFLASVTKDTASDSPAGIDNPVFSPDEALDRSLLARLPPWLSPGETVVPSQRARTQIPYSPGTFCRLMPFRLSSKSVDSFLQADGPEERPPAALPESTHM
As to the kind of experiment: Inhibition of NHE3 transfected in Chinese hamster PS120 assessed as intracellular pH change up to 16 uM. Format: cell-based.

Series [8] can be described thus: Mean resident time in overnight fasted Beagle dog at 1 mg/kg, iv. Also on record: dose 1 mg/kg, route intravenous. The settings on record: in vivo. Format: ADME, organism-based, Canis lupus familiaris.
A further series deals with U-937. The experiment in a line: Induction of phopspholipidosis in human U937 cells up to 50 uM after 24 hrs by Nile red flow cytometry assay. Format: cell-based. To be noted: u-937, 24 h.
Series [9] concerns the target T1, Cytochrome P450 3A4. The experiment in a line: Activation of CYP3A4 expressed in DPX cells co-transfected with human PXR at 0.1 to 10 uM. Format: ADME, cell-based.
In series [10] the test system is Salmonella typhimurium. The experiment in a line: Genotoxicity in Salmonella typhimurium TA1537 up to 5000 ug/plate by Ames test in the presence of S9 fraction. Format: toxicity, organism-based. The settings on record: salmonella enterica subsp. enterica serovar typhimurium.
In the next series the test system is Rattus norvegicus. The experiment in a line: Clearance in jugular and femoral vein precannulated Sprague-Dawley rat at 1 mg/kg, iv by LC/MS/MS analysis relative to hepatic blood flow. Format: ADME, organism-based, Liver. Also on record: dose 1 mg/kg, route intravenous. The settings on record: in vivo.
Series [11] in a line: Oral bioavailability in jugular and femoral vein precannulated Sprague-Dawley rat plasma at 5 mg/kg by LC/MS/MS analysis. Format: ADME, organism-based.
For series [12], the system named is Salmonella typhimurium. As to the kind of experiment: Genotoxicity in Salmonella typhimurium TA100 up to 5000 ug/plate by Ames test in the absence of S9 fraction. Format: toxicity, organism-based. To be noted: salmonella enterica subsp. enterica serovar typhimurium.
The target of a further series is Cytochrome P450 2D6 (Homo sapiens, UniProt P10635). The experiment in a line: Inhibition of CYP2D6 in human liver microsomes using 3-[2-(N,N-diethyl-N-methylamino)ethyl]-7- methoxy-4-methylcoumarin as substrate after 45 mins by LC/MS/MS analysis. Format: ADME, Microsome.
Series [13] in a line: Volume of distribution at steady state in overnight fasted Beagle dog at 1 mg/kg, iv. Format: ADME, organism-based, Canis lupus familiaris. To be noted: in vivo, read-out: Vdss. Also on record: dose 1 mg/kg, route intravenous.
A short description of series [14]: Oral bioavailability in overnight fasted Beagle dog at 5 mg/kg. Format: ADME, organism-based, Canis lupus familiaris. The settings on record: in vivo.
Series [15] in a line: Metabolic stability in rat liver microsomes at 1 uM up to 60 mins by LC/MS/MS analysis relative to hepatic blood flow. Format: ADME, Microsome. To be noted: read-out: Stability.
Series [16] deals with Salmonella typhimurium. As to the kind of experiment: Genotoxicity in Salmonella typhimurium TA1535 up to 5000 ug/plate by Ames test in the absence of S9 fraction. Format: toxicity, organism-based. The settings on record: salmonella enterica subsp. enterica serovar typhimurium.
Series [17] can be described thus: Metabolic stability in human liver microsomes at 1 uM up to 60 mins by LC/MS/MS analysis relative to hepatic blood flow. Format: ADME, Microsome. The settings on record: read-out: Stability.
A further series concerns HeLa. As to the kind of experiment: Cytotoxicity against human HeLa cells up to 100 uM after 24 hrs. Format: cell-based.
For series [18], the system named is Heart. The experiment in a line: Inhibition of ischemia reperfusion injury-induced decrease in left ventricular developed pressure in Langendorff isolated perfused Sprague-Dawley rat heart at 10 nM after 30 mins. Format: functional. Also on record: scale not given: the % may be the effect or the level left. The procedure, abridged: (§1)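 In the isolated perfused rat heart ischemia-reperfusion model, compound was present in the perfusate. Recovery of left ventricular developed pressure was expressed as % of baseline pressure, 30 min postreperfusion, against vehicle control. Left ventricular end diastolic pressure was also monitored.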

Series [19] has as its system Salmonella typhimurium. The experiment in a line: Genotoxicity in Salmonella typhimurium TA100 up to 5000 ug/plate by Ames test in the presence of S9 fraction. Format: toxicity, organism-based. To be noted: salmonella enterica subsp. enterica serovar typhimurium.
The test system of series [20] is Salmonella typhimurium. The experiment in a line: Genotoxicity in Salmonella typhimurium TA1537 up to 5000 ug/plate by Ames test in the absence of S9 fraction. Format: toxicity, organism-based. The settings on record: salmonella enterica subsp. enterica serovar typhimurium.
Series [21] in a line: Volume of distribution at steady state in jugular and femoral vein precannulated Sprague-Dawley rat at 1 mg/kg, iv by LC/MS/MS analysis. Format: ADME, organism-based. On the set-up: dose 1 mg/kg, route intravenous. To be noted: in vivo, read-out: Vdss.
For series [22], the system named is Heart. As to the kind of experiment: Inhibition of ischemia reperfusion injury-induced decrease in left ventricular developed pressure in Langendorff isolated perfused Sprague-Dawley rat heart at 100 nM after 30 mins. Format: functional. Also on record: scale not given: the % may be the effect or the level left. The procedure, abridged: as §1
The nature of series [23]: Permeability of the compound by PAMPA. The settings on record: read-out: permeability. Format: ADME. In outline:
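Donor buffers were set to pH 5.0, 6.2 and 7.4 with NaOH, and ASB7.4 buffer was used as acceptor. Filters (0.45 pore, 125 μm thick) were lipid-coated. A 10 mM DMSO stock was diluted to 41.7 μM in donor buffer. The sandwich was incubated 4 h without stirring. Reference, donor and acceptor concentrations were read in duplicate by UV plate reader, and ratings were assigned from permeation velocity.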
A general note: In PAMPA a lipid-coated filter parts donor from acceptor wells.

Another series deals with Canis familiaris. The experiment in a line: Clearance in overnight fasted Beagle dog at 1 mg/kg, iv relative to hepatic blood flow. Format: ADME, organism-based, Canis lupus familiaris, Liver. On the set-up: dose 1 mg/kg, route intravenous. To be noted: in vivo.
Series [24] concerns Escherichia coli. As to the kind of experiment: Genotoxicity in Escherichia coli WP2 expressing uvrA up to 5000 ug/plate by Ames test in presence of S9 fraction. Format: toxicity, organism-based.
Series [25] deals with Salmonella typhimurium. The experiment in a line: Genotoxicity in Salmonella typhimurium TA98 up to 5000 ug/plate by Ames test in the presence of S9 fraction. Format: toxicity, organism-based. To be noted: salmonella enterica subsp. enterica serovar typhimurium.
The target of series [26] is Sodium/hydrogen exchanger 1 (Homo sapiens, UniProt P19634). The experiment in a line: Inhibition of NHE1 in human HT-29 cells assessed as intracellular pH change after 30 mins. Format: cell-based.
In another series the test system is Caco-2. The experiment in a line: Efflux ratio of permeability from […] side in human Caco2 cells at 10 uM up to 150 mins. Format: ADME, cell-based. The settings on record: caco-2, 2.5 h.

Sequence of Sodium/hydrogen exchanger 1 (P19634 whole entry): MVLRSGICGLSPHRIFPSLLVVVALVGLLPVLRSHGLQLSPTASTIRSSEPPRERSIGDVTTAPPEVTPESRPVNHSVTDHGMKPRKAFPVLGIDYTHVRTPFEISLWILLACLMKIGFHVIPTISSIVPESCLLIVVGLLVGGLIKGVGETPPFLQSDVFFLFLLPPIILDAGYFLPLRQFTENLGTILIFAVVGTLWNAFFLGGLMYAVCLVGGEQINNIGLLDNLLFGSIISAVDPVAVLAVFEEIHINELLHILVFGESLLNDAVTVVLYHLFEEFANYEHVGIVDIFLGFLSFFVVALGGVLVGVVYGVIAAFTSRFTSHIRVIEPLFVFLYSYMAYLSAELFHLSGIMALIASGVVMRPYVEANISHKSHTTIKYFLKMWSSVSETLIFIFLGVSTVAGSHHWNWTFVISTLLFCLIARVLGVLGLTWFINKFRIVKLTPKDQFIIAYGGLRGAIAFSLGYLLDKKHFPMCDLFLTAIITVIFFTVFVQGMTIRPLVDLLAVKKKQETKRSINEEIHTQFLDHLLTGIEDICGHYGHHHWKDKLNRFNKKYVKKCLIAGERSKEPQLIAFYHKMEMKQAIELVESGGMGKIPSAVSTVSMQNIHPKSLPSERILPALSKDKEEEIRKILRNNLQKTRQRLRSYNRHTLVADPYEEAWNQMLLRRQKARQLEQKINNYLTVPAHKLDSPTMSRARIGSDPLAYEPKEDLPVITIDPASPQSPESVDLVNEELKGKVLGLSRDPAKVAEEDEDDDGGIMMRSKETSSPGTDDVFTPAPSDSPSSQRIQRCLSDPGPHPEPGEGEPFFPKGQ
T1 sequence (P08684 whole entry): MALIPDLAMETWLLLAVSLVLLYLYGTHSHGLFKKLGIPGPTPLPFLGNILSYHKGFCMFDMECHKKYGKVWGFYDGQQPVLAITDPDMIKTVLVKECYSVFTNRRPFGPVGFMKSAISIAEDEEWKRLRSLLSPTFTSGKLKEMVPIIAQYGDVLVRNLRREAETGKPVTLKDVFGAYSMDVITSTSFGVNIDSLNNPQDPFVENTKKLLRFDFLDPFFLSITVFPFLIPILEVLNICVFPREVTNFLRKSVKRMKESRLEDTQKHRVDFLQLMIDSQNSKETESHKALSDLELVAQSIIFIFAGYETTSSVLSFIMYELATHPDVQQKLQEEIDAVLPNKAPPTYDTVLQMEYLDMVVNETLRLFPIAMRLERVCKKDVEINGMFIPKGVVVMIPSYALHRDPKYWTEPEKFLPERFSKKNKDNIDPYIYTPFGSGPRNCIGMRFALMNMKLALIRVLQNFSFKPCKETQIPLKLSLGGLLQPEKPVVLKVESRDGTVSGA
Sequence of Cytochrome P450 2C19 (P33261 whole entry): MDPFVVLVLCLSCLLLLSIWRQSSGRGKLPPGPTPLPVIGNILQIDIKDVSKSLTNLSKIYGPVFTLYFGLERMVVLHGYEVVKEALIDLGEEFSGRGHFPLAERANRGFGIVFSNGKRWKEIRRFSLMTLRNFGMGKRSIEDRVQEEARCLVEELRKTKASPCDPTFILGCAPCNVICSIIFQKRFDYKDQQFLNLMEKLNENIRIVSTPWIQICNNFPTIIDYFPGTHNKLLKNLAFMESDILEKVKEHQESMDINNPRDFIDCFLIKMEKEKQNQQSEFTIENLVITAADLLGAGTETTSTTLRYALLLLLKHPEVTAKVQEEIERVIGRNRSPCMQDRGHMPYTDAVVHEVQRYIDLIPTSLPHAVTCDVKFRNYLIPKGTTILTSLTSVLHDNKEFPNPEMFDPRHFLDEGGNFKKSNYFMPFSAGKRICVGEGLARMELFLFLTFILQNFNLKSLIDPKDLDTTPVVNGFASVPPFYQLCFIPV
Sequence of Cytochrome P450 2D6 (P10635 whole entry): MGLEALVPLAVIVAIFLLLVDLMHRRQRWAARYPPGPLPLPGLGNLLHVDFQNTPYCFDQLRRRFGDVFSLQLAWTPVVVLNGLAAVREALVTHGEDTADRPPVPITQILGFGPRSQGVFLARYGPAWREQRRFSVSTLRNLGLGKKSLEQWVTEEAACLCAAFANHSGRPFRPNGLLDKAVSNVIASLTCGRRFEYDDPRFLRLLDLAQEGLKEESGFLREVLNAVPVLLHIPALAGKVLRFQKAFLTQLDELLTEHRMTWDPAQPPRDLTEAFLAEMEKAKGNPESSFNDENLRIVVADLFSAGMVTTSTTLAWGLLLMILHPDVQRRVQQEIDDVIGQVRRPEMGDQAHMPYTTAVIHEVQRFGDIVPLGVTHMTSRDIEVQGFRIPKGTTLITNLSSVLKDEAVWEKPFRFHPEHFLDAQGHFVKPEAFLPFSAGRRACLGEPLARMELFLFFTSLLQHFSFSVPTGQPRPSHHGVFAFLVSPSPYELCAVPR
Sequence of Voltage-gated inwardly rectifying potassium channel KCNH2 (Q12809 whole entry): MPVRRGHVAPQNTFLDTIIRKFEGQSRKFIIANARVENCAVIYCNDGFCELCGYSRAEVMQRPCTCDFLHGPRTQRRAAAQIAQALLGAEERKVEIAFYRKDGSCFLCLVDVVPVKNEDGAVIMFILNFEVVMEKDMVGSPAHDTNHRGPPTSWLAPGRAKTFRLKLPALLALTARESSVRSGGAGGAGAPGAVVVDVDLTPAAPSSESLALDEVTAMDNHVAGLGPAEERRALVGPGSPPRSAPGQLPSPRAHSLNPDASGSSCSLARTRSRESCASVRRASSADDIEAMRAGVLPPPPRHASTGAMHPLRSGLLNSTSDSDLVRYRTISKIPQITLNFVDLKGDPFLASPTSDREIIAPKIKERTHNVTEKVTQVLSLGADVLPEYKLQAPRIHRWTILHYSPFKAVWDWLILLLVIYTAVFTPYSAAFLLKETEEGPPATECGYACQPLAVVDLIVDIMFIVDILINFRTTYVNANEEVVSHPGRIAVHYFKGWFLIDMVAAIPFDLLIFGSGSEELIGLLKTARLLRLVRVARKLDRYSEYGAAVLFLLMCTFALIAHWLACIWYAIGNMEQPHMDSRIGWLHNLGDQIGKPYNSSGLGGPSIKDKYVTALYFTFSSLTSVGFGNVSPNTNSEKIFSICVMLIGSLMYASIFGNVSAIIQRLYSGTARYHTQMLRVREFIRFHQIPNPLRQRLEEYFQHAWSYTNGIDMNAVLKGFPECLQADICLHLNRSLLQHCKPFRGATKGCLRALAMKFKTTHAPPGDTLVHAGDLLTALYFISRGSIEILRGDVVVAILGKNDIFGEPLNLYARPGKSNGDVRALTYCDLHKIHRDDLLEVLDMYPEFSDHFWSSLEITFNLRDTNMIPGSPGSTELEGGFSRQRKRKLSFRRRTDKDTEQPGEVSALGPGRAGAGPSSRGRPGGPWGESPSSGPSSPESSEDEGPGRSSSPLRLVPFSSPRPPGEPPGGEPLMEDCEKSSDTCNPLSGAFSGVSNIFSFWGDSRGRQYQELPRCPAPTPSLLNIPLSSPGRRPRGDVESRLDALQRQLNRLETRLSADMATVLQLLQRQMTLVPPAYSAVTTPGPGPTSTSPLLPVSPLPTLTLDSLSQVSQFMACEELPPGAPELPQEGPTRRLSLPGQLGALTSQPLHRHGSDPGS
Sequence of Cytochrome P450 2C9 (P11712 whole entry): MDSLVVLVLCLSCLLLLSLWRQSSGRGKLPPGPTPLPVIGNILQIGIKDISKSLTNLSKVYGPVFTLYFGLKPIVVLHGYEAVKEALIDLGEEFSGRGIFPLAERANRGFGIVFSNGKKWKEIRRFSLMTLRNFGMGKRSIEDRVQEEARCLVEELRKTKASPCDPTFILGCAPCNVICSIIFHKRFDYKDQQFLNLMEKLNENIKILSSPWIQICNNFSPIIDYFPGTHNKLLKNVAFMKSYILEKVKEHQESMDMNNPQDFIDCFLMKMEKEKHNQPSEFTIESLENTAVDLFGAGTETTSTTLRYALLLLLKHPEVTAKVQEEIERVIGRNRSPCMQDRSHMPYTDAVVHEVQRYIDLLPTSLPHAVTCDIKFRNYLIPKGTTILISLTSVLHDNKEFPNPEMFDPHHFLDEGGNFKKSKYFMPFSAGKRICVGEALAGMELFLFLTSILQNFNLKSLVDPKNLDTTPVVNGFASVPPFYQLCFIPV

Take `CC(=O)N1CCC(c2ccc(C(=O)NC(=N)N)cc2C(F)(F)F)CC1` [BI 9627]: the MRT was found to be 3.2 h in series [1] and 6.2 h in series [8]. Besides, the pIC50 against Cytochrome P450 3A4 [2] was less than 4.52; in [4], less than 4.52; against Cytochrome P450 2C9, less than 4.52; against Cytochrome P450 2C19, less than 4.52; on Cytochrome P450 2D6 it was less than 4.52; in [26], 8.22. Also, the Activity entry is reported as “Non-toxic” with Salmonella typhimurium [3]; “Non-toxic” in the series on Escherichia coli [5]; “Non-toxic” in the series with Salmonella typhimurium [6]; “Non-toxic” in the series on U-937; “Not Active” on Cytochrome P450 3A4 [9]; “Non-toxic” in the series with Salmonella typhimurium [10]. Moreover, the Activity entry with Salmonella typhimurium [12] was “Non-toxic”; in the series with Salmonella typhimurium [16], “Non-toxic”; in the series with HeLa, “Non-toxic”; in the series with Heart [18], 36%; in the series on Salmonella typhimurium [19] it was “Non-toxic”; in the series on Salmonella typhimurium [20], “Non-toxic”. Further, the Activity in the series with Heart [22] is 100%; in the series on Escherichia coli [24], “Non-toxic”; with Salmonella typhimurium [25], “Non-toxic”. The inhibition entry in [7] was “inactive”. Also, the CL is 5.7% with Rattus norvegicus and 13% in the series with Canis familiaris. For the same compound, the bioavailability amounted to 73% in series [11] and 33% in series [14]. Besides, the results for the Vd in [13] and in [21] were 1.4 L/kg and 0.76 L/kg, respectively. Also, the hepatic extraction ratio at 1 h, 1 µM in [15] is 0.11; in series [17], less than 0.11. For the same compound, the Papp in series [23] was no less than 2 ×10⁻⁶ cm/s.

In series [1], `CCC(=O)N1CCC(c2cc(C)c(C(=O)NC(=N)N)cc2S(C)(=O)=O)CC1` displayed an MRT of 0.3 h. Besides, the CL in the series with Rattus norvegicus turned out to be 54%. The same compound had a bioavailability in [11] of 1%. Also, the Ratio with Caco-2 is given as 14. The Vd in series [21] worked out at 0.95 L/kg. The pIC50 in [26] is 7.82.
